rRNA inh HTS – inhibits bacterial ribosomal RNA function over humanized ribosomes; E. coli WT GFP vs humanized-ribosome RFP mutants, fluorescence, 24 h; stronger effect = lower value; DMSO median 0, no signal -100; GFP signal change (wild-type ribosome), % (concentration not given with the values); actives 1.6% (n = 350,000);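 active means significant combined selectivity score with lowered wild-type GFP, culture density cut under 30%, mutant RFP and density less affected; inactive means any of these conditions unmet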
SUMO Mot1 rescue – blocks SUMOylation pathway, rescuing yeast Mot1-301 growth; S. cerevisiae Mot1-301 growth rescue, ATP luminescence, 38.5C; percent above DMSO median, 100 means doubled; growth rescue, % at 18.8 µM; actives 1% (n = 320,000);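 active means every valid replicate shows activation above 250% relative to neutral control wells; inactive means the rest, any valid replicate at or below 250%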;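 further: OY570 slx delta 5 strain wells were the positive control but not used for scaling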
Cneo AK release – causes C. neoformans cell lysis; actives 0.2% (n = 360,000); adenylate kinase release luminescence, 4 h; normalised: neutral wells 0, clomiphene wells 100; lysis activity, % at 15 µM; AID 651654;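 active means mean lysis activity across replicates of at least 80%, whatever share of replicates individually reach that level; inactive means mean lysis activity below 80%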
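Assay system: C. neoformans cells. Amount: yeast cell density of 5 × 10^6 cells/mL. Technique: AK luminescence. Buffer or medium: YPD. Times: static 4 h at 37 °C with compound, 1 h detection. Dosing: single-point compound dose. Read-out: lysis from increased AK signal.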
PglD inh – inhibitors of Campylobacter jejuni PglD acetyltransferase; actives 0.098% (n = 360,000); purified PglD enzyme, DTNB colorimetric CoA detection; inhibition, % at 12.5 µM; in the data active means inhibition above about 16%, passing the limit was not always enough
Yeast superoxide – yeast age-related superoxide inhibition as caloric restriction mimetic | superoxide response (% of plate mean), % at 10 µM | S. cerevisiae aged cells, superoxide DHE fluorescence; stronger effect = lower value | actives 0.18% (n = 330,000) | AID 2690;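 active means superoxide response under a set limit, about three screen SD below normal, cut at about 65% in these data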;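 further: yeast aged for seven days with compound at 30 °C before DHE staining; 100% = average MFI of all compound-treated wells on the plate with controls excluded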
An asterisk follows results filed as active; i = inactive; nt = no result shown. Shown are actives, neighbours in structure and some others; about 2.2% of the full set was active somewhere.

SMILES	rRNA inh HTS	SUMO Mot1 rescue	Cneo AK release	PglD inh	Yeast superoxide
C[C@H]1CN([C@@H](C)CO)C(=O)c2cc(C#CC3CC3)cnc2O[C@H]1CN(C)C(=O)C1CCCCC1	8	nt	nt	nt	nt
Cc1cccc(NS(=O)(=O)c2cccc(C(=O)NCC3(N4CCCCC4)CCCCC3)c2)c1	-1	i	-1	0	108
CC(=O)N(C)C[C@@H]1Oc2ncc(-c3ccc(C)cc3)cc2C(=O)N([C@H](C)CO)C[C@@H]1C	7	nt	-7	-1	nt
S=C(NCCc1ccccc1)N/N=C/c1ccc(Cl)cc1	-28*	60	nt	nt	100
NS(=O)(=O)c1ccc(CCNC(=O)c2cc(-c3cc(Cl)ccc3O)n[nH]2)cc1	-49	-26	-6	-5	96
C[C@@H]1CN([C@H](C)CO)C(=O)c2cc(NC(=O)c3ccccc3)ccc2O[C@@H](C)CCCCO[C@@H]1CN(C)C(=O)Nc1cccc2ccccc12	-3	nt	1	1	nt
COc1ccc(NC(=O)N(C)C[C@H]2Oc3c(NS(C)(=O)=O)cccc3C(=O)N([C@@H](C)CO)C[C@@H]2C)cc1	-3	nt	-5	0	nt
O=c1oc2ccccc2c(NCc2ccc(Cl)cc2)c1[N+](=O)[O-]	-39*	200	-17	5	94
COc1ccc(Nc2nc3cc(-c4ccsc4)sc3c(=O)n2C)cc1OC	-21*	nt	-11	-3	nt
Cc1noc(C)c1S(=O)(=O)Nc1ccc2c(c1)C(=O)N([C@@H](C)CO)C[C@@H](C)[C@@H](CN(C)C(=O)NC(C)C)O2	4	nt	2	0	nt
C[C@@H]1CN([C@H](C)CO)C(=O)c2cc(C3=CCCC3)cnc2O[C@@H]1CN(C)C(=O)c1ccc(F)cc1	4	nt	4	-1	nt
CC(=O)Nc1cccc(NC(=O)CSc2ccc(-c3cccnc3)nn2)c1	-26*	1	nt	nt	99
CN1CCN(C(=O)C[C@@H]2CC[C@@H]3[C@H](COC[C@H](O)CN3C(=O)C3CCOCC3)O2)CC1	8	nt	-1	3	nt
Cc1noc(C)c1S(=O)(=O)Nc1ccc2c(c1)C(=O)N([C@H](C)CO)C[C@H](C)[C@@H](CN(C)S(=O)(=O)c1c(C)noc1C)OCCCC[C@H](C)O2	-4	nt	2	2	nt
CCOC(=O)c1cccc(S(=O)(=O)N(CCO)Cc2cc3cc(OC)ccc3[nH]c2=O)c1	-18*	nt	12	-4	87
NC(=O)COC(=O)c1cc(-c2cccs2)nn1-c1ccccc1	11	nt	1	4	104
O=C(O)/C=C/c1cn(-c2ccccc2)nc1-c1cc2ccccc2oc1=O	-13	-9	0	-18	61*
COc1ccc(C(=O)NC(=S)NCc2cccnc2)cc1Cl	-21*	2	-4	-1	90
O=C(N/N=C/c1ccncc1)C1CC1(c1ccccc1)c1ccccc1 (stereo not given)	-22*	15	nt	nt	90
CCOC(=O)N1CCC(N(CCOC)C(=O)Nc2ccc(Cl)cc2)CC1	-16*	204	0	-3	71
O=C(C[C@H]1C=C[C@H](NS(=O)(=O)c2ccccc2)[C@@H](CO)O1)NCc1ccc(Cl)c(Cl)c1	-13	nt	-14	-3	nt
CCCCC(C)n1[nH]c(=O)c2c(C)cc(C)nc21 (stereo not given)	5	-13	nt	nt	114
O=C(Cc1cccs1)Nc1nc(-c2ccccc2)cs1	nt	nt	1	4	109
Cc1ccc(SCc2noc(C(=O)NCC3CCCO3)c2C(=O)O)cc1C (stereo not given)	-24*	-2	4	-3	nt
Cc1cc2ccccc2nc1-c1ccccc1F	-16*	nt	nt	nt	nt
SMILES	rRNA inh HTS	SUMO Mot1 rescue	Cneo AK release	PglD inh	Yeast superoxide
COc1ccc(C(=O)c2c[nH]c(C(=O)NCCCn3ccnc3)c2)cc1	19	9	-1	5	95
CN1CCN(C(=O)C[C@@H]2CC[C@H]3[C@@H](COC[C@H](O)CN3C(=O)Nc3ccc(Cl)cc3)O2)CC1	-34*	nt	-2	-3	nt
Oc1ccc(/C=N/Nc2ccc3ccccc3c2)c(O)c1	-32*	-13	1	1	96
COc1cc(/C=N/NC(=O)c2ccccc2)ccc1O	15	-3	nt	nt	95
C[C@H](NC(=O)C[C@H]1CC[C@H]2[C@@H](COC[C@@H](O)CN2C(=O)Nc2cccc(F)c2)O1)c1ccccc1	-18	nt	-5	5	nt
COc1cccc(C(=O)N[C@H](C(=O)N2CCC[C@H]2C(=O)NCCc2ccccc2Cl)c2ccccc2)c1	-34*	nt	nt	nt	nt
O=C(NCCc1ccccc1)C(=O)NCC1CCCN1S(=O)(=O)c1cccs1 (stereo not given)	-4	355*	0	-2	107
Cc1c(NC(=S)N/N=C/c2cc([N+](=O)[O-])ccc2O)c(=O)n(-c2ccccc2)n1C	-22*	-10	1	-3	97
Fc1cc(Br)ccc1NC(=S)NCCc1ccccc1	-50*	113	nt	nt	102
COc1ccc(NC(=O)CN(c2ccccc2)S(=O)(=O)c2ccccc2)c(OC)c1	-24*	-16	0	-2	99
CN1c2ccc(-c3cccc(F)c3)cc2[C@@H]2[C@@H](CCN2C(=O)C2CCC2)[C@@H]1CO	-44	nt	nt	nt	nt
N#C/C(=C\Nc1ccc(Cl)cn1)S(=O)(=O)c1ccccn1	16	-21	nt	nt	103
CC(=O)N1CCC(N(CCN2CCOCC2)C(=O)Nc2ccc(Cl)c(Cl)c2)CC1	-40*	7	2	1	111
Cc1ccc(NC(=O)c2ccc([N+](=O)[O-])o2)cc1S(=O)(=O)N1CCOCC1	-23*	3	nt	nt	110
COCCNC(=O)c1cc2c(s1)-c1ccc(Cl)cc1SC2	-5	-13	0	4	98
Cc1ccsc1C(=O)OCC(=O)Nc1ccc(Cl)cn1	-23*	-1	2	-1	84
CN(C)c1ncnc2c1nnn2C1OC(CO)C(O)C1O (stereo not given)	24	nt	0	6	nt
S=C(c1ccc(-c2ccc(Br)cc2)o1)N1CCOCC1	-30*	40	-1	2	105
CCc1ccc(S(=O)(=O)Nc2ccc(-c3nc4cccnc4s3)cc2)s1	-6	9	0	4	111
C[C@@H]1CN([C@H](C)CO)C(=O)c2cc(C#CC(C)(C)O)cnc2O[C@H]1CN(C)Cc1ccccn1	1	nt	-6	0	nt
O=C(NN=Cc1cc(Br)c(O)c(Br)c1)c1ccccc1NS(=O)(=O)c1cccs1	-25*	0	-4	6	117
Cc1noc(C)c1S(=O)(=O)N(C)C[C@H]1OCCCC[C@@H](C)Oc2ccc(NS(C)(=O)=O)cc2C(=O)N([C@@H](C)CO)C[C@@H]1C	-1	nt	3	6	nt

Bioassay records: PubChem BioAssay, several laboratories
